FLuc inh counter = Photinus pyralis luciferase inhibition counter-screen; P08659; ATPLite firefly luciferase biochemical luminescence, 10 min; inhibition, % at 10 µM; 1.5% of 200,000 active; AID 1006;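 active = inhibition above about 50% when tested at 10 µM, limit read from the data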
Target sequence (P08659 whole entry, looked up): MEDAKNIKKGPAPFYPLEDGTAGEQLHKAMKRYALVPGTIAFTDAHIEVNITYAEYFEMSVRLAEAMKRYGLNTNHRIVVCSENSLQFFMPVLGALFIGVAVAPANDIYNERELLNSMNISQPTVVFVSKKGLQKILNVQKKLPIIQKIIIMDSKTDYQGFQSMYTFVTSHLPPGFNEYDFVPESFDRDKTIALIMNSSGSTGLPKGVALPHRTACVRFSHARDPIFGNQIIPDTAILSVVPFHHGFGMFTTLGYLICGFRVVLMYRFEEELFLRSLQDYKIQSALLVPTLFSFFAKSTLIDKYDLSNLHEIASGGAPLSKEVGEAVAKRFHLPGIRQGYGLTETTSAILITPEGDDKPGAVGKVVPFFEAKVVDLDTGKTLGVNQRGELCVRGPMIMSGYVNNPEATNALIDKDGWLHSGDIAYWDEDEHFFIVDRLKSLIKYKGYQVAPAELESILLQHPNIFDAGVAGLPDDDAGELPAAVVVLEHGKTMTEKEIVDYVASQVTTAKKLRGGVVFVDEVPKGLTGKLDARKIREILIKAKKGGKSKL
APP 5'UTR act = activates APP 5'UTR luciferase reporter | SH-SY5Y APP 5'UTR luciferase reporter, luminescence; zero percent = DMSO vehicle wells | activation, % at 2 µM | 1% of 190,000 active;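 active = activation above a set limit, based on mean plus 3 SD of controls, cut at about 140% in these data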
APP transl inh = APP translation inhibition. 0.82% of 190,000 active. inhibition, % at 2 µM. SH-SY5Y APP 5'UTR-luciferase reporter, luminescence;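 active = inhibition above a set limit, derived from the sample mean plus 3 SD, cut at about 45% in these data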
FLuc stim CS = affects firefly luciferase, flagging false hits in luciferase stimulation screens. activation factor at 10 µM. 200,000 tested, under 10 active. ATPlite luciferase biochemical, luminescence, 10 min; 0 = ATP-free wells, 1 = DMSO control. P08659. AID 1027;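 active = luciferase activation factor, scaled between plate controls, of at least 2 with compound at 10 µM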
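Assay system: Luciferase/luciferin detection reagent, cell-free biochemical luciferase assay / Read-out: luciferase activation / Benchmarks: No-ATP low control, compound-free enzyme-plus-ATP high control / Medium: PBS buffer for ATP / Detection: luminescence measurement of luciferase light output / Schedule: 10 min at ambient temperature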
NF-kB expr up = compounds increasing NF-kB expression in human neuronal cells; NF-kB reporter expression; active compounds read high; AID 1239; 1.6% of 190,000 active; fold change at 12.5 µM; in the data active = fold change above about 3.3
STAT1 act = STAT1 signaling activation. NIH 3T3 STAT1-luciferase reporter, IFN-gamma, luminescence; 100% = IFN-gamma alone, no compound. activation (% of control), % at 5.5 µM. 2.6% of 200,000 active. AID 932;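 active = activation above the screen-wide mean activation plus 3 SD, cut at about 130% in these data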;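 also: raw ratio to IFN-gamma control signal so 100% means no change and 0% no light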
Starred values were filed as active, the others as inactive. This is a sample that favours compounds with a hit; in the whole collection about 4.8% have one here.

SMILES	FLuc inh counter	APP 5'UTR act	APP transl inh	FLuc stim CS	NF-kB expr up	STAT1 act
Cc1ccc(OCc2nc(-c3ccccn3)no2)c(Br)c1	79.1*	149.7*	-149.7	0.2	4.39*	56.0
O=C(Nc1ccc2oc(-c3ccccc3)nc2c1)c1ccccc1F	18.3	102.3	-102.3	0.8	2.82	145.5*
CCCN1CCC(=NNc2ccc(C(=O)O)cc2)CC1	-9.3	87.8	-87.7	1.1	1.73	93.8
COC(=O)c1ccc(COC(=O)c2[nH]c(C)c(C(C)=O)c2C)o1	2.8	-1.2	1.2	1	0.88	78.6
CN1CCC/C1=C1/C(=O)N(c2ccccc2)N=C1NC(=O)Nc1cccc(Cl)c1	-5.7	5.0	-5.0	1.1	1	111.9
COC(=O)c1ccc(Oc2nc(C)cc(Oc3ccccc3)n2)cc1	-5.8	-2.3	2.3	1.1	1.03	98.2
O=S(=O)(Cc1ccccc1Cl)NCc1ccccc1	-0.5	16.8	-16.8	1	0.83	103.6
CC(=O)N(C)Cc1ccc(C(=O)CCl)cc1	-0.7	-2.5	2.5	1	3.79*	89.5
CCCCCC(=O)N/N=C/c1ccc(N(C)C)cc1	7.4	16.8	-16.8	0.9	1.9	134.0*
CC(NC(=O)c1ccccc1)c1ccc(Br)cc1 (configuration not stated)	-2.7	-1.1	1.1	1	0.99	89.1
CS(=O)(=O)NCCNC(=O)c1cc(OCC(F)(F)F)ccc1OCC(F)(F)F	-1.1	-78.0	78.0*	1	1.21	95.6
CCOC(=O)c1cnn(-c2ccc(C)cc2)c1N	5.8	29.2	-29.3	0.9	1.95	111.1
CCCCOc1ncnc2c1[nH]c1ccc(OC)cc12	11.4	69.3	-69.3	0.9	4.37*	137.3*
COc1cccc(NC(=O)c2ccn(C)n2)c1	17.0	62.0	-62.0	0.8	2.03	126.2
O=C(Nc1ccc2c(c1)OCO2)c1cnccn1	21.4	39.1	-39.1	0.8	2.23	130.0*
Cn1c(N/N=C/c2cc3ccccc3nc2Cl)nc2ccccc21	96.0*	120.8	-120.8	0	1.09	101.3
O=C(/C=C/c1ccc([N+](=O)[O-])cc1)NCc1ccccn1	-6.3	-17.5	17.5	1.1	1.06	108.4
CCOC(=O)c1cc(-c2ccc(N)cc2)sc1N	12.9	19.3	-19.3	0.9	3	139.4*
Fc1cc(F)c2nc(N3CCCC3)sc2c1	8.9	65.5	-65.5	0.9	1.35	131.3*
COc1cccc(/C=N/NC(=O)CNC(=O)c2ccc3c(c2)OCCO3)c1O	3.5	-4.9	4.9	1	0.85	97.5
CC1=[N+]([O-])C(C)(C)C(c2ccc(Br)cc2)=[N+]1[O-]	-3.1	3.2	-3.2	1	1.19	95.5
CCOC(=O)c1c(C)oc2c1c(CN1CCN(C(=O)OCC)CC1)c(O)c1ccccc12	-9.5	156.6*	-156.6	1.1	4.29*	99.7
Cc1cccc(Sc2c([N+](=O)[O-])ncn2C)c1	52.5*	3.0	-3.0	0.5	1.29	100.7
O=c1c(/C=N/Nc2ccccc2)c(Sc2nnnn2-c2ccccc2)nc2ccccn12	-1.2	-74.9	74.9*	1	0.89	99.8
COc1cc(OC)c(OC)cc1/C=C/C(=O)c1ccc(NS(=O)(=O)c2ccc(C)cc2)cc1	-1.5	9.2	-9.2	1	0.97	98.1
SMILES	FLuc inh counter	APP 5'UTR act	APP transl inh	FLuc stim CS	NF-kB expr up	STAT1 act
C/C(=N\NC(=O)C(N)=O)c1ccc(NC(=O)c2cccs2)cc1	3.6	55.9	-55.9	1	1.7	137.2*
Cc1ccn2cc(C(=O)Nc3ccc4c(c3)OCCO4)nc2c1	73.3*	142.9*	-142.9	0.3	3.04	149.9*
COc1cc(-c2ccccc2)nc2ccccc12	-0.9	-12.7	12.7	1	1.16	97.5
CNC(=O)CSc1nnc(SCCC(=O)O)s1	-4.7	19.1	-19.1	1	1.09	95.0
CC(=O)Nc1ccc2c(c1)OCO2	-4.4	-4.4	4.4	1	1.01	98.1
CCc1ccc(/C=N/NC(=O)c2cc(-c3ccncc3)nc3ccccc23)s1	-3.4	-91.2	91.2*	1	1.76	111.5
CCOC(=O)N/N=C/C(Cl)=C/c1ccccc1	27.4	25.3	-25.3	0.7	2.05	122.8
O=c1[nH]c(SCc2ccccc2)nc2c1cnn2-c1ccc(F)cc1	1.2	18.3	-18.3	1	1.18	95.6
COc1ccc(Cl)cc1NC(=O)C(C)Sc1n[nH]c(N)n1 (configuration not stated)	-6.5	-2.1	2.1	1.1	0.92	85.3
Cc1ccc(C(=O)Nc2nnc(C3CCCCC3)s2)o1	52.5*	112.7	-112.7	0.5	3.76*	114.9
CCN(CC)c1ccc(C=Nc2ccccc2C)c(O)c1	53.4*	-8.0	8.0	0.5	1.53	101.9
Cc1ccc2cc(CCNC(=O)c3ccc(Br)o3)c(=O)[nH]c2c1	-9.4	-8.5	8.5	1.1	0.34	102.9
CC(C)N1CCC(=NNc2ccc(S(=O)(=O)N3CCOCC3)cc2[N+](=O)[O-])CC1	-3.1	-14.1	14.1	1	1.04	90.7
Cc1ccsc1/C=N/NC(=O)c1ccc(-n2cccc2)cc1	1.0	28.0	-28.0	1	1.71	128.7*
O=C(Nc1ccc2oc(-c3ccccc3F)nc2c1)c1ncn[nH]1	52.9*	137.5*	-137.5	0.5	5.35*	136.5*
Cc1ccsc1/C=N\NC(=O)c1ccc2c(c1)OCO2	77.2*	131.9	-132.0	0.2	4.31*	121.2
CCC(=O)Nc1nnc(SCC(=O)c2ccc3c(c2)Cc2ccccc2-3)s1	2.6	13.6	-13.6	1	1.05	103.0
CC(C)(C)C1CCC(=NNc2nc3ccccc3[nH]2)CC1 (configuration not stated)	10.9	23.1	-23.1	0.9	1.21	106.4
Clc1ccc(/C=C/c2ncc3ccccn23)cc1	66.9*	127.4	-127.4	0.3	3.67*	144.4*
N/C(=N\OCc1ccccc1)c1nonc1N	2.2	63.2	-63.2	1	1.78	129.2*
Cc1ccc(NC(=O)/C(C#N)=C(\N)C(Cl)(Cl)Cl)nc1	83.3*	33.6	-33.6	0.2	6.36*	118.5
Cc1cc(=O)[nH]c(N/N=C/c2cccc([N+](=O)[O-])c2)n1	0.1	-3.5	3.5	1	0.98	100.0
Cc1cccc(C)c1NC(=O)Nc1ccc2c(c1)OCO2	-0.7	28.8	-28.8	1	1.21	111.2
C/C(=N\NC(=O)c1ccccc1)c1ccccc1F	37.6	94.8	-94.8	0.6	1.02	132.4*
